Results published in ChEMBL document CHEMBL1125199, “Comparison of azabicyclic esters and oxadiazoles as ligands for the muscarinic receptor” (J Med Chem, 1991).

Tests used:
[1] = test system: Mus musculus; test: Dose administered perorally which causes a fall of 3 degrees C in mean rectal temperature in group of 5 mice; type: functional
In short: (§1)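 Male CDI mice, 25–32 g, housed singly; rectal temperature read by thermocouple probe at 2.5 cm depth, three baseline readings at 20–30 min intervals, then every 15 min after dosing. ED3 read graphically as the dose giving a 3 °C fall in mean rectal temperature, groups of five; 95% confidence intervals given.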

[2] = test system: Mus musculus; test: Dose administered subcutaneously which causes a fall of 3 degrees C in mean rectal temperature in group of 5 mice; type: functional; in short: as §1
[3] = biological target: Muscarinic acetylcholine receptor; test: The compound was tested in vitro for central muscarinic acetylcholine receptor affinity to displace [3H]oxotremorine-M from rat cerebral cortex; Value ranges from 190-280; type: tissue-based
[4] = biological target: Muscarinic acetylcholine receptor; test: The compound was tested in vitro for central muscarinic acetylcholine receptor affinity to displace [3H]quinuclidinyl benzilate from rat cerebral cortex; Value ranges from 44000-60000; type: tissue-based
[5] = biological target: T1, Muscarinic acetylcholine receptor (Rattus norvegicus) (UniProt P08482+P08483+P08485+P08911+P10980); test: Relative binding of QNB and OXO-M to muscarininc receptors (ratio of IC50); type: protein assay
In short: (§2)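 Ratio of IC50 for [3H]QNB displacement to IC50 for [3H]OXO-M displacement in rat cerebral cortex membranes. [3H]QNB at 0.27 nM; [3H]OXO-M at 2 nM with 2 mM MgCl2. Both incubated at 37 °C for 30 min in 50 mM Tris pH 7.7.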

[6] = biological target: Muscarinic acetylcholine receptor; test: The compound was tested in vitro for central muscarinic acetylcholine receptor affinity to displace [3H]oxotremorine-M from rat cerebral cortex; Value ranges from 950-1000; type: tissue-based
[7] = biological target: Muscarinic acetylcholine receptor; test: The compound was tested in vitro for central muscarinic acetylcholine receptor affinity to displace [3H]quinuclidinyl benzilate from rat cerebral cortex; Value ranges from 15000-25000; type: tissue-based
[8] = biological target: T1, Muscarinic acetylcholine receptor (Rattus norvegicus); test: It is the ratio of IC50 (QNB) to that of IC50 (OXO-M); type: protein assay; in short: as §2
[9] = biological target: Muscarinic acetylcholine receptor; test: The compound was tested in vitro for central muscarinic acetylcholine receptor affinity to displace [3H]quinuclidinyl benzilate from rat cerebral cortex; Value ranges from 1800-3000; type: tissue-based
[10] = biological target: Muscarinic acetylcholine receptor; test: The compound was tested in vitro for central muscarinic acetylcholine receptor affinity to displace [3H]oxotremorine-M from rat cerebral cortex; Value ranges from 25-31; type: tissue-based
[11] = biological target: Muscarinic acetylcholine receptor; test: The compound was tested in vitro for central muscarinic acetylcholine receptor affinity to displace [3H]oxotremorine-M from rat cerebral cortex; Value ranges from 1000-1900; type: tissue-based
[12] = biological target: Muscarinic acetylcholine receptor; test: The compound was tested in vitro for central muscarinic acetylcholine receptor affinity to displace [3H]quinuclidinyl benzilate from rat cerebral cortex; Value ranges from 60000-65000; type: tissue-based
[13] = biological target: Muscarinic acetylcholine receptor; test: The compound was tested in vitro for central muscarinic acetylcholine receptor affinity to displace [3H]oxotremorine-M from rat cerebral cortex; Value ranges from 75-80; type: tissue-based
[14] = biological target: Muscarinic acetylcholine receptor; test: The compound was tested in vitro for central muscarinic acetylcholine receptor affinity to displace [3H]quinuclidinyl benzilate from rat cerebral cortex; Value ranges from 11000-14000; type: tissue-based
[15] = biological target: Muscarinic acetylcholine receptor; test: The compound was tested in vitro for central muscarinic acetylcholine receptor affinity to displace [3H]quinuclidinyl benzilate from rat cerebral cortex; Value ranges from 16000-36000; type: tissue-based
[16] = biological target: Muscarinic acetylcholine receptor; test: The compound was tested in vitro for central muscarinic acetylcholine receptor affinity to displace [3H]oxotremorine-M from rat cerebral cortex; Value ranges from 440-600; type: tissue-based
[17] = biological target: Muscarinic acetylcholine receptor; test: The compound was tested in vitro for central muscarinic acetylcholine receptor affinity to displace [3H]oxotremorine-M from rat cerebral cortex; Value ranges from 650-1900; type: tissue-based
[18] = biological target: Muscarinic acetylcholine receptor; test: The compound was tested in vitro for central muscarinic acetylcholine receptor affinity to displace [3H]quinuclidinyl benzilate from rat cerebral cortex; Value ranges from 8000-17000; type: tissue-based
[19] = test system: Mus musculus; test: Dose administered subcutaneously which causes a fall of 3 degrees C in mean rectal temperature in group of 5 mice.; type: functional; in short: as §1
[20] = biological target: Muscarinic acetylcholine receptor; test: The compound was tested in vitro for central Muscarinic acetylcholine receptor affinity to displace [3H]quinuclidinyl benzilate from rat cerebral cortex; Value ranges from […]; type: tissue-based
[21] = biological target: Muscarinic acetylcholine receptor; test: The compound was tested in vitro for central Muscarinic acetylcholine receptor affinity to displace [3H]oxotremorine-M from rat cerebral cortex; Value ranges from 12-18; type: tissue-based
[22] = It is the ratio of IC50(QNB) to that of IC50(OXO-M); in short: as §2
[23] = biological target: Muscarinic acetylcholine receptor; test: The compound was tested in vitro for central muscarinic acetylcholine receptor affinity to displace [3H]oxotremorine-M from rat cerebral cortex; Value ranges from 200-340; type: tissue-based
[24] = biological target: Muscarinic acetylcholine receptor; test: The compound was tested in vitro for central muscarinic acetylcholine receptor affinity to displace [3H]quinuclidinyl benzilate from rat cerebral cortex; Value ranges from 2800-6300; type: tissue-based
[25] = biological target: Muscarinic acetylcholine receptor; test: The compound was tested in vitro for central muscarinic acetylcholine receptor affinity to displace [3H]quinuclidinyl benzilate from rat cerebral cortex; Value ranges from 1300-2300; type: tissue-based
[26] = biological target: Muscarinic acetylcholine receptor; test: The compound was tested for muscarinic acetylcholine receptor affinity to displace [3H]oxotremorine-M from rat cerebral cortex; Value ranges from 250-280; type: tissue-based
[27] = biological target: Muscarinic acetylcholine receptor; test: The compound was tested in vitro for central muscarinic acetylcholine receptor affinity to displace [3H]oxotremorine-M from rat cerebral cortex; Value ranges from 36-85; type: tissue-based
[28] = biological target: Muscarinic acetylcholine receptor; test: The compound was tested in vitro for central muscarinic acetylcholine receptor affinity to displace [3H]quinuclidinyl benzilate from rat cerebral cortex; Value ranges from 29000-33000; type: tissue-based
[29] = biological target: Muscarinic acetylcholine receptor; test: The compound was tested in vitro for central muscarinic acetylcholine receptor affinity to displace [3H]oxotremorine-M from rat cerebral cortex; Value ranges from 78-200; type: tissue-based
[30] = biological target: Muscarinic acetylcholine receptor; test: The compound was tested in vitro for central muscarinic acetylcholine receptor affinity to displace [3H]quinuclidinyl benzilate from rat cerebral cortex; Value ranges from 23000-38000; type: tissue-based
[31] = biological target: Muscarinic acetylcholine receptor; test: The compound was tested in vitro for central muscarinic acetylcholine receptor affinity to displace [3H]quinuclidinyl benzilate from rat cerebral cortex; Value ranges from 1700-2000; type: tissue-based
[32] = biological target: Muscarinic acetylcholine receptor; test: The compound was tested in vitro for central muscarinic acetylcholine receptor affinity to displace [3H]oxotremorine-M from rat cerebral cortex; Value ranges from 6-29; type: tissue-based
[33] = biological target: Muscarinic acetylcholine receptor; test: The compound was tested in vitro for central muscarinic acetylcholine receptor affinity to displace [3H]oxotremorine-M from rat cerebral cortex; Value ranges from 93-190; type: tissue-based
[34] = biological target: Muscarinic acetylcholine receptor; test: The compound was tested in vitro for central muscarinic acetylcholine receptor affinity to displace [3H]quinuclidinyl benzilate from rat cerebral cortex; Value ranges from 14000-38000; type: tissue-based
[35] = biological target: Muscarinic acetylcholine receptor; test: The compound was tested in vitro for central muscarinic acetylcholine receptor affinity to displace [3H]oxotremorine-M from rat cerebral cortex; Value ranges from 14-27; type: tissue-based
[36] = biological target: Muscarinic acetylcholine receptor; test: The compound was tested in vitro for central muscarinic acetylcholine receptor affinity to displace [3H]quinuclidinyl benzilate from rat cerebral cortex; Value ranges from 6200-6700; type: tissue-based
[37] = biological target: Muscarinic acetylcholine receptor; test: The compound was tested in vitro for central muscarinic acetylcholine receptor affinity to displace [3H]oxotremorine-M from rat cerebral cortex; Value ranges from 34-52; type: tissue-based
[38] = biological target: Muscarinic acetylcholine receptor; test: The compound was tested in vitro for central muscarinic acetylcholine receptor affinity to displace [3H]quinuclidinyl benzilate from rat cerebral cortex; Value ranges from 8000-11000; type: tissue-based
[39] = biological target: Muscarinic acetylcholine receptor; test: The compound was tested in vitro for central muscarinic acetylcholine receptor affinity to displace [3H]quinuclidinyl benzilate from rat cerebral cortex; Value ranges from 15000-45000; type: tissue-based
[40] = biological target: Muscarinic acetylcholine receptor; test: The compound was tested in vitro for central muscarinic acetylcholine receptor affinity to displace [3H]oxotremorine-M from rat cerebral cortex; Value ranges from 73-120; type: tissue-based
[41] = biological target: Muscarinic acetylcholine receptor; test: The compound was tested in vitro for central muscarinic acetylcholine receptor affinity to displace [3H]oxotremorine-M from rat cerebral cortex; Value ranges from 100-150; type: tissue-based
[42] = biological target: Muscarinic acetylcholine receptor; test: The compound was tested in vitro for central muscarinic acetylcholine receptor affinity to displace [3H]quinuclidinyl benzilate from rat cerebral cortex; Value ranges from 3900-5800; type: tissue-based
[43] = biological target: Muscarinic acetylcholine receptor; test: The compound was tested in vitro for central muscarinic acetylcholine receptor affinity to displace [3H]oxotremorine-M from rat cerebral cortex; Value ranges from 41-48; type: tissue-based
[44] = biological target: Muscarinic acetylcholine receptor; test: The compound was tested in vitro for central muscarinic acetylcholine receptor affinity to displace [3H]quinuclidinyl benzilate from rat cerebral cortex; Value ranges from 2300-2600; type: tissue-based
[45] = biological target: Muscarinic acetylcholine receptor; test: The compound was tested in vitro for central muscarinic acetylcholine receptor affinity to displace [3H]oxotremorine-M from rat cerebral cortex; Value ranges from 1.6-3.9; type: tissue-based
[46] = biological target: Muscarinic acetylcholine receptor; test: The compound was tested in vitro for central muscarinic acetylcholine receptor affinity to displace [3H]quinuclidinyl benzilate from rat cerebral cortex; Value ranges from 930-1100; type: tissue-based
[47] = biological target: Muscarinic acetylcholine receptor; test: The compound was tested in vitro for central muscarinic acetylcholine receptor affinity to displace [3H]oxotremorine-M from rat cerebral cortex; Value ranges from 93-280; type: tissue-based
[48] = biological target: Muscarinic acetylcholine receptor; test: The compound was tested in vitro for central muscarinic acetylcholine receptor affinity to displace [3H]quinuclidinyl benzilate from rat cerebral cortex; Value ranges from 48000-100000; type: tissue-based

`COC(=O)[C@@H]1CN2CC[C@@H]1C2` gave an ED3 [1] greater than 10 mg/kg, an ED3 [2] of 0.41 mg/kg and an IC50 [3] of 0.23 µM. The IC50 [4] was 51 µM and the Ratio [5] was 220.
With `Cc1nnc(C2CN3CCC2CC3)o1` (stereo unspecified) the IC50 [6] was 0.98 µM, the IC50 [7] was 19 µM and the Ratio [8] was 20.
Compound `Cc1noc([C@@H]2C[C@H]3CCN(C3)C2)n1` has an IC50 [9] of 2.4 µM, an IC50 [10] of 0.028 µM and a Ratio [5] of 84.
With `COC(=O)[C@@H]1C[N@@]2CCC[C@@H]1C2` the IC50 [11] was 1.4 µM, the IC50 [12] was 62 µM and the Ratio [8] was 46.
For `COC(=O)[C@@H]1C[C@H]2CCN(C2)C1`, the IC50 [13] was 0.077 µM, the IC50 [14] was 12 µM and the Ratio [5] was 160.
With `COC(=O)C1CN2CCC1CC2` (stereo unspecified) the IC50 [15] was 25 µM, the IC50 [16] was 0.52 µM and the Ratio [5] was 49.
Compound `Cc1nc(C2CN3CCC2CC3)no1` (stereo unspecified) has an IC50 [17] of 1.1 µM, an IC50 [18] of 12 µM and a Ratio [8] of 10.
`Cc1noc(C23CCCN(CC2)C3)n1` (stereo unspecified) gave an ED3 [1] of 0.018 mg/kg, an ED3 [19] of 0.0029 mg/kg and an IC50 [20] of 3.5 µM. The IC50 [21] was 0.015 µM and the Ratio [22] was 230.
`Cc1nc(C23CCCN(CC2)C3)no1` (stereo unspecified) showed an IC50 [23] of 0.26 µM, an IC50 [24] of 4.2 µM and a Ratio [8] of 16.
`Cc1noc([C@@H]2C[C@H]3CCCN(C3)C2)n1` gave an IC50 [25] of 1.73 µM, an IC50 [26] of 0.26 µM and a Ratio [5] of 7.
`COC(=O)C12CCN(CC1)C2` gave an IC50 [27] of 0.048 µM, a Ratio [8] of 650 and an IC50 [28] of 31 µM.
Compound `Cc1nnc([C@@H]2CN3CC[C@@H]2C3)o1` has an IC50 [29] of 0.12 µM, a Ratio [8] of 240 and an IC50 [30] of 29 µM.
In the case of `Cc1noc(C2CN3CCC2CC3)n1` (stereo unspecified), the IC50 [31] is reported as 1.8 µM, the IC50 [32] is reported as 0.014 µM and the Ratio [5] is reported as 130.
`Cc1noc(C23CCN(CC2)C3)n1` gave an IC50 [33] of 0.13 µM, an IC50 [34] of 23 µM and a Ratio [5] of 170.
With `COC(=O)C12CCCN(CC1)C2` (stereo unspecified) the ED3 [1] was greater than 0.3 mg/kg, the ED3 [2] was 0.078 mg/kg and the IC50 [35] was 0.019 µM. The IC50 [36] was 6.4 µM and the Ratio [5] was 340.
With `Cc1nnc(C23CCCN(CC2)C3)o1` (stereo unspecified) the IC50 [37] was 0.042 µM, the IC50 [38] was 9.4 µM and the Ratio [8] was 220.
`Cc1nc([C@@H]2CN3CC[C@@H]2C3)no1` showed an IC50 [39] of 27 µM, an IC50 [40] of 0.092 µM and a Ratio [5] of 290.
Compound `COC(=O)[C@@H]1C[C@H]2CCCN(C2)C1` has an IC50 [41] of 0.13 µM, a Ratio [5] of 37 and an IC50 [42] of 4.8 µM.
`Cc1noc([C@@H]2CN3CCC[C@@H]2C3)n1` showed an IC50 [43] of 0.044 µM, a Ratio [5] of 55 and an IC50 [44] of 2.4 µM.
For `Cc1noc([C@@H]2CN3CC[C@@H]2C3)n1`, the ED3 [1] was 0.0011 mg/kg, the ED3 [2] was 0.0005 mg/kg and the IC50 [45] was 0.0028 µM. It also gave an IC50 [46] of 1 µM and a Ratio [5] of 360.
With `Cc1nnc(C23CCN(CC2)C3)o1` the IC50 [47] was 0.18 µM, the IC50 [48] was 70 µM and the Ratio [8] was 380.
